Data published in ChEMBL document CHEMBL1142894, “Preparation of 5-aryl-3-alkylthio-l,2,4-triazoles and corresponding sulfones with antiinflammatory-analgesic activity” (Bioorg Med Chem, 2007).
Activity calls are given as the source filed them. No cut-off for these calls is given here.

Columns and labels:
Mus musculus [1] = test: Antiinflammatory activity against carrageenan-induced paw edema in Swiss albino mouse assessed as swelling thickness at 100 mg/kg, po after 180 mins; format: functional
Summary of the method: (§1)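 Oral dosing in 0.5% CMC; vehicle to controls. Then carrageenan (0.5 mg/25 ll, freshly suspended in 154 mM saline) injected into the right hind paw subplantar tissue; saline into the left paw. Right-left footpad thickness difference measured by dial gauge calliper every 90 min over 6 h. Inhibition % is relative to vehicle control. n = 6; mean ± SEM.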

Mus musculus [2] = test: Inhibition of p-benzoquinone-induced writhing in Swiss albino mouse at 200 mg/kg, po relative to control; format: functional
Summary of the method: (§2)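 Mice, n = 6 per group, dosed orally with a suspension in 0.5% sodium CMC. 60 min later, 0.1 ml/10 g of 2.5% […] p-benzoquinone in distilled water given ip. Abdominal writhes counted per animal for 15 min, starting 5 min after injection. Expressed as % change in mean writhing count versus vehicle controls.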

Mus musculus [3] = test: Inhibition of carrageenan-induced paw edema in Swiss albino mouse at 200 mg/kg, po after 90 mins relative to control; format: functional; conditions: 1.5 h; summary of the method: as §1
Mus musculus [4] = test: Inhibition of carrageenan-induced paw edema in Swiss albino mouse at 50 mg/kg, po after 180 mins relative to control; format: functional; conditions: 3 h; summary of the method: as §1
Mus musculus [5] = test: Antiinflammatory activity against carrageenan-induced paw edema in Swiss albino mouse assessed as swelling thickness at 25 mg/kg, po after 270 mins; format: functional; summary of the method: as §1
Mus musculus [6] = test: Antiinflammatory activity against carrageenan-induced paw edema in Swiss albino mouse assessed as swelling thickness at 100 mg/kg, po after 270 mins; format: functional; summary of the method: as §1
Mus musculus [7] = test: Antiinflammatory activity against carrageenan-induced paw edema in Swiss albino mouse assessed as swelling thickness at 50 mg/kg, po after 180 mins; format: functional; summary of the method: as §1
Mus musculus [8] = test: Antiinflammatory activity against carrageenan-induced paw edema in Swiss albino mouse assessed as swelling thickness at 50 mg/kg, po after 360 mins; format: functional; summary of the method: as §1
Mus musculus [9] = test: Inhibition of carrageenan-induced paw edema in Swiss albino mouse at 50 mg/kg, po after 270 mins relative to control; format: functional; conditions: 4.5 h
Summary of the method: (§3)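 Mice, n = 6 per group. Test agent given orally as a suspension in 0.5% sodium CMC in distilled water; controls received vehicle only. Afterwards, 0.5 mg/25 ll carrageenan in saline (154 mM NaCl) injected subplantar into the right hind paw, saline into the left. Right-minus-left footpad thickness measured by dial gauge caliper every 90 min for 6 h. Inhibition is relative to vehicle-control group means.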

Mus musculus [10] = test: Gastric-ulcerogenic effect in Swiss albino mouse assessed as lesions at 50 mg/kg, po; format: functional, organism-based; parameters: dose 50 mg/kg
Summary of the method: (§4)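 Mice killed under deep ether anesthesia 3 h after the writhing test; the oral dose in 0.5% CMC was the one used in that test. Stomachs removed, opened along the great curvature and examined under a dissecting microscope for lesions or bleeding. Reported as ratio of ulceration; n = 6.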

Mus musculus [11] = test: Antiinflammatory activity against carrageenan-induced paw edema in Swiss albino mouse assessed as swelling thickness at 200 mg/kg, po after 360 mins; format: functional; summary of the method: as §1
Mus musculus [12] = test: Antiinflammatory activity against carrageenan-induced paw edema in Swiss albino mouse assessed as swelling thickness at 200 mg/kg, po after 270 mins; format: functional; summary of the method: as §1
Mus musculus [13] = test: Inhibition of carrageenan-induced paw edema in Swiss albino mouse at 50 mg/kg, po after 90 mins relative to control; format: functional; conditions: 1.5 h; summary of the method: as §3
Mus musculus [14] = test: Acute toxicity in Swiss albino mouse assessed as lethal effect at 25 mg/kg/day, po after 72 hrs; format: organism-based; parameters: route oral; conditions: in vivo
Summary of the method: (§5)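 Oral single dose suspended in 0.5% carboxymethylcellulose, given after a 24 h fast; food and water returned 1 h after dosing. Vehicle-only controls. Mice observed at 1 h, then once daily for 72 h, for toxic signs and mortality.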

Mus musculus [15] = test: Antiinflammatory activity against carrageenan-induced paw edema in Swiss albino mouse assessed as swelling thickness at 100 mg/kg, po after 90 mins; format: functional; summary of the method: as §1
Mus musculus [16] = test: Inhibition of carrageenan-induced paw edema in Swiss albino mouse at 100 mg/kg, po after 360 mins relative to control; format: functional; conditions: 6 h; summary of the method: as §1
Mus musculus [17] = test: Acute toxicity in Swiss albino mouse assessed as lethal effect at 200 mg/kg/day, po after 72 hrs; format: organism-based; parameters: route oral; conditions: in vivo; summary of the method: as §5
Mus musculus [18] = test: Inhibition of carrageenan-induced paw edema in Swiss albino mouse at 200 mg/kg, po after 270 mins relative to control; format: functional; conditions: 4.5 h; summary of the method: as §1
Mus musculus [19] = test: Inhibition of carrageenan-induced paw edema in Swiss albino mouse at 25 mg/kg, po after 270 mins relative to control; format: functional; conditions: 4.5 h; summary of the method: as §1
Mus musculus [20] = test: Antiinflammatory activity against carrageenan-induced paw edema in Swiss albino mouse assessed as swelling thickness at 25 mg/kg, po after 90 mins; format: functional; summary of the method: as §1
Mus musculus [21] = test: Antiinflammatory activity against carrageenan-induced paw edema in Swiss albino mouse assessed as swelling thickness at 25 mg/kg, po after 180 mins; format: functional; summary of the method: as §1
Mus musculus [22] = test: Antiinflammatory activity against carrageenan-induced paw edema in Swiss albino mouse assessed as swelling thickness at 200 mg/kg, po after 180 mins; format: functional; summary of the method: as §1
Mus musculus [23] = test: Analgesic activity against p-benzoquinone-induced abdominal constriction in Swiss albino mouse assessed as number of writhings at 50 mg/kg, po; format: functional, Abdomen
Summary of the method: (§6)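 Test samples given orally in 0.5% CMC; vehicle to controls. 60 min later, 2.5% (v/v) p-benzoquinone in distilled water, 0.1 ml/10 g, given i.p. Mice housed singly; writhes counted for 15 min starting 5 min after injection. Activity is % change from vehicle controls. n = 6; mean ± SEM.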

Mus musculus [24] = test: Inhibition of carrageenan-induced paw edema in Swiss albino mouse at 100 mg/kg, po after 270 mins relative to control; format: functional; conditions: 4.5 h; summary of the method: as §1
Mus musculus [25] = test: Antiinflammatory activity against carrageenan-induced paw edema in Swiss albino mouse assessed as swelling thickness at 25 mg/kg, po after 360 mins; format: functional; summary of the method: as §1
Mus musculus [26] = test: Acute toxicity in Swiss albino mouse assessed as lethal effect at 100 mg/kg/day, po after 72 hrs; format: organism-based; parameters: route oral; conditions: in vivo; summary of the method: as §5
Mus musculus [27] = test: Analgesic activity against p-benzoquinone-induced abdominal constriction in Swiss albino mouse assessed as number of writhings at 200 mg/kg, po; format: functional, Abdomen; summary of the method: as §6
Mus musculus [28] = test: Inhibition of p-benzoquinone-induced writhing in Swiss albino mouse at 50 mg/kg, po relative to control; format: functional; summary of the method: as §2
Mus musculus [29] = test: Inhibition of p-benzoquinone-induced writhing in Swiss albino mouse at 25 mg/kg, po relative to control; format: functional; summary of the method: as §2
Mus musculus [30] = test: Antiinflammatory activity against carrageenan-induced paw edema in Swiss albino mouse assessed as swelling thickness at 100 mg/kg, po after 360 mins; format: functional; summary of the method: as §1
Mus musculus [31] = test: Inhibition of carrageenan-induced paw edema in Swiss albino mouse at 50 mg/kg, po after 360 mins relative to control; format: functional; conditions: 6 h; summary of the method: as §3
Mus musculus [32] = test: Inhibition of carrageenan-induced paw edema in Swiss albino mouse at 100 mg/kg, po after 180 mins relative to control; format: functional; conditions: 3 h; summary of the method: as §1
Mus musculus [33] = test: Analgesic activity against p-benzoquinone-induced abdominal constriction in Swiss albino mouse assessed as number of writhings at 100 mg/kg, po; format: functional, Abdomen; summary of the method: as §6
Mus musculus [34] = test: Antiinflammatory activity against carrageenan-induced paw edema in Swiss albino mouse assessed as swelling thickness at 50 mg/kg, po after 270 mins; format: functional; summary of the method: as §1
Mus musculus [35] = test: Inhibition of p-benzoquinone-induced writhing in Swiss albino mouse at 100 mg/kg, po relative to control; format: functional; summary of the method: as §2
Mus musculus [36] = test: Acute toxicity in Swiss albino mouse assessed as lethal effect at 50 mg/kg/day, po after 72 hrs; format: organism-based; parameters: route oral; conditions: in vivo; summary of the method: as §5
Mus musculus [37] = test: Inhibition of carrageenan-induced paw edema in Swiss albino mouse at 25 mg/kg, po after 360 mins relative to control; format: functional; conditions: 6 h; summary of the method: as §1
Mus musculus [38] = test: Inhibition of carrageenan-induced paw edema in Swiss albino mouse at 25 mg/kg, po after 90 mins relative to control; format: functional; conditions: 1.5 h; summary of the method: as §1
Mus musculus [39] = test: Inhibition of carrageenan-induced paw edema in Swiss albino mouse at 200 mg/kg, po after 360 mins relative to control; format: functional; conditions: 6 h; summary of the method: as §1
Mus musculus [40] = test: Inhibition of carrageenan-induced paw edema in Swiss albino mouse at 100 mg/kg, po after 90 mins relative to control; format: functional; conditions: 1.5 h; summary of the method: as §1
Mus musculus [41] = test: Antiinflammatory activity against carrageenan-induced paw edema in Swiss albino mouse assessed as swelling thickness at 50 mg/kg, po after 90 mins; format: functional; summary of the method: as §1
Mus musculus [42] = test: Inhibition of carrageenan-induced paw edema in Swiss albino mouse at 25 mg/kg, po after 180 mins relative to control; format: functional; conditions: 3 h; summary of the method: as §1
Mus musculus [43] = test: Gastric-ulcerogenic effect in Swiss albino mouse assessed as lesions at 25 mg/kg, po; format: functional, organism-based; parameters: dose 25 mg/kg; summary of the method: as §4
Mus musculus [44] = test: Antiinflammatory activity against carrageenan-induced paw edema in Swiss albino mouse assessed as swelling thickness at 200 mg/kg, po after 90 mins; format: functional; summary of the method: as §1
Mus musculus [45] = test: Analgesic activity against p-benzoquinone-induced abdominal constriction in Swiss albino mouse assessed as number of writhings at 25 mg/kg, po; format: functional, Abdomen; summary of the method: as §6

## CCSc1nc(-c2ccc(Cl)cc2)n[nH]1
Mus musculus [1]
  Activity: 38.2 10^-2mm
Mus musculus [2]
  inhibition in vivo at 200 mg/kg: 12.8%
Mus musculus [3]
  inhibition in vivo at 200 mg/kg: 2.6%
Mus musculus [4]
  inhibition in vivo at 50 mg/kg: 27.3%
Mus musculus [5]
  Activity: 63.5 10^-2mm
Mus musculus [6]
  Activity: 40.7 10^-2mm
Mus musculus [7]
  Activity: 43.2 10^-2mm
Mus musculus [8]
  Activity: 43.1 10^-2mm
Mus musculus [9]
  inhibition in vivo at 50 mg/kg: 29.3%
Mus musculus [10]
  Activity: Active
Mus musculus [11]
  Activity: 74.2 10^-2mm
Mus musculus [12]
  Activity: 63.5 10^-2mm
Mus musculus [13]
  inhibition in vivo at 50 mg/kg: 26.5%
Mus musculus [14]
  Activity: Non-toxic
Mus musculus [15]
  Activity: 34.3 10^-2mm
Mus musculus [16]
  inhibition in vivo at 100 mg/kg: 35.8%
Mus musculus [17]
  Activity: Non-toxic
Mus musculus [18]
  inhibition in vivo at 200 mg/kg: 2%
Mus musculus [19]
  inhibition in vivo at 25 mg/kg: 16.9%
Mus musculus [20]
  Activity: 45.9 10^-2mm
Mus musculus [21]
  Activity: 49.9 10^-2mm
Mus musculus [22]
  Activity: 59.9 10^-2mm
Mus musculus [23]
  Activity: 34.2
Mus musculus [24]
  inhibition in vivo at 100 mg/kg: 30.8%
Mus musculus [25]
  Activity: 59.7 10^-2mm
Mus musculus [26]
  Activity: Non-toxic
Mus musculus [27]
  Activity: 44.8
Mus musculus [28]
  inhibition in vivo at 50 mg/kg: 33.5%
Mus musculus [29]
  inhibition in vivo at 25 mg/kg: 12.3%
Mus musculus [30]
  Activity: 44.2 10^-2mm
Mus musculus [31]
  inhibition in vivo at 50 mg/kg: 40.1%
Mus musculus [32]
  inhibition in vivo at 100 mg/kg: 25.8%
Mus musculus [33]
  Activity: 33.8
Mus musculus [34]
  Activity: 45.8 10^-2mm
Mus musculus [35]
  inhibition in vivo at 100 mg/kg: 28.5%
Mus musculus [36]
  Activity: Non-toxic
Mus musculus [37]
  inhibition in vivo at 25 mg/kg: 17.1%
Mus musculus [38]
  inhibition in vivo at 25 mg/kg: 13.7%
Mus musculus [39]
  inhibition in vivo at 200 mg/kg: 3.4%
Mus musculus [40]
  inhibition in vivo at 100 mg/kg: 23.4%
Mus musculus [41]
  Activity: 39.1 10^-2mm
Mus musculus [42]
  inhibition in vivo at 25 mg/kg: 15.9%
Mus musculus [43]
  Activity: Active
Mus musculus [44]
  Activity: 51.8 10^-2mm
Mus musculus [45]
  Activity: 45.1
